Measurements reported in ChEMBL document CHEMBL4513216, “Probing the Open Global Health Chemical Diversity Library for Multistage-Active Starting Points for Next-Generation Antimalarials” (ACS Infect Dis, 2020).

test: Toxicity liver stage against HepG2, at 10uM; format: cell-based; set-up: test concentration 10 uM, cell line HepG2-A16-CD81EGFP; conditions: human, HepG2-A16-CD81EGFP cells; read-out: INHIBITION
In short: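 Uninfected HepG2-A16-CD81EGFP cells, 3 × 10^3 per well, 1536-well, plated on prespotted compound at 10 μM final, parasite-free screening media added to match infected plates; puromycin 10 μM positive, DMSO 0.5% negative; run in parallel with 48 h PbLuc assay at 37 °C, 5% CO2; viability by CellTiter-Glo luminescence, normalized to controls.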

Q: With `CCOC(=O)c1cnn(-c2cc(Oc3cccc(C)c3)ncn2)c1N` as the compound, how does the cytotoxicity at 10 µM read?
A: 16.9%

Q: For `Cn1c(CN2CCOC[C@H]2c2nc(C(C)(C)C)co2)nc2ccccc21`, which cytotoxicity at 10 µM is on record?
A: 4.78%

Q: With `O=C(NC[C@H]1OC[C@@H](NC2CCOCC2)[C@@H]1O)Nc1ccccc1` as the compound, how does the cytotoxicity at 10 µM read?
A: -5.75%

Q: For `CS(=O)(=O)NC[C@H]1Cn2c(-c3ccc(F)cc3)cnc2CO1`, which cytotoxicity at 10 µM is on record?
A: -7.47%

Q: Which cytotoxicity at 10 µM does the source give for `CCOc1ccc(C(=O)Nc2c(C)nc3ccc(Cl)cn3c2=O)cc1` here?
A: -4.31%

Q: With `CCN1C(=O)C(C#N)=C(C)/C(=C/C2=Cc3ccccc3OC2)C1=O` as the compound, how does the cytotoxicity at 10 µM read?
A: -40.9%

Q: For `Cc1cnc2c(c1NCc1ccc(F)cc1)c(=O)n(C)c(=O)n2C`, which cytotoxicity at 10 µM is on record?
A: -7.36%

Q: Which cytotoxicity at 10 µM does the source give for `CCN(C)C(=O)c1ccnn1-c1ccc2ccccn12` here?
A: 6.71%

Q: Which cytotoxicity at 10 µM does the source give for `O=C(C1CC1)N1CCC2(CC1)CNCCO2` here?
A: -2.82%

Q: For `CNC(=O)C1CC2(CCN(C(=O)c3csnn3)CC2)c2ccccc21` (centres undefined), which cytotoxicity at 10 µM is on record?
A: -154%

Q: Which cytotoxicity at 10 µM does the source give for `COCCNC(=O)c1sccc1N(C)S(=O)(=O)c1ccc(Cl)cc1` here?
A: 6.33%

Q: Which cytotoxicity at 10 µM does the source give for `Cc1ccccc1COCCOCn1c(C)cc(=O)[nH]c1=O` here?
A: 2.56%

Q: For `CCn1ncc(Cn2cc(Cl)c(N)n2)c1C`, which cytotoxicity at 10 µM is on record?
A: -8.55%

Q: Which cytotoxicity at 10 µM does the source give for `CC(C)c1cc(C(=O)NCCN2CCOCC2)nc(N2CCCC2)n1` here?
A: 8.82%

Q: With `c1ccc(N2CCN(Cc3cnc(C4CCCCO4)nc3)CC2)nc1` (centres undefined) as the compound, how does the cytotoxicity at 10 µM read?
A: -3%

Q: For `CCc1cc(C(F)(F)F)c2c(C3CCN(C(=O)COC)CC3)noc2n1`, which cytotoxicity at 10 µM is on record?
A: 14%

Q: With `O=C(Cc1ccccn1)N1CCc2c(O)nc(-c3cnccn3)nc2C1` as the compound, how does the cytotoxicity at 10 µM read?
A: -27%

Q: For `Cc1cccc(CN2CCCC2c2cccc(CCC(=O)O)n2)c1` (centres undefined), which cytotoxicity at 10 µM is on record?
A: -12.6%

Q: For `Cc1cncc(CN2C[C@@H](O)[C@H](Oc3ccccc3)C2)c1`, which cytotoxicity at 10 µM is on record?
A: 0.442%

Q: Which cytotoxicity at 10 µM does the source give for `O=C(C1CCCC1)N1CCC(c2n[nH]c3nccnc23)CC1` here?
A: 0.165%

Q: Which cytotoxicity at 10 µM does the source give for `CC(=O)N1CCCC1c1cc(N2CCN(CC(C)(C)C)CC2)cc(C)n1` (centres undefined) here?
A: -6.41%

Q: With `Cc1ccc(-c2nc(CC(=O)N3CCCC(NC(=O)C(C)C)C3)cs2)o1` (centres undefined) as the compound, how does the cytotoxicity at 10 µM read?
A: -50.5%

Q: With `OCC(CO)Nc1nc(C(F)F)nc2ccccc12` as the compound, how does the cytotoxicity at 10 µM read?
A: 6.96%

Q: For `Cc1noc(C2CCCN(C(=O)c3cc(Cl)c(Cl)n3C)C2)n1` (centres undefined), which cytotoxicity at 10 µM is on record?
A: 13.6%

Q: For `CCOc1nnc(CN2CCN(CCOC)C(C)C2)s1` (centres undefined), which cytotoxicity at 10 µM is on record?
A: -11.1%

Q: For `O=C(c1cc(C2CC2)nc2onc(-c3ccccc3)c12)N1CCOCC1`, which cytotoxicity at 10 µM is on record?
A: -40.5%

Q: With `COc1c(NS(=O)(=O)c2ccc(C)c(C)c2)c(C)nn1C` as the compound, how does the cytotoxicity at 10 µM read?
A: 3.73%

Q: Which cytotoxicity at 10 µM does the source give for `CCc1noc(CS(=O)(=O)C(C)c2nc(C3CC3)no2)n1` (centres undefined) here?
A: 11.3%

Q: With `CCN(C(=O)CN1CCn2c(nnc2C2CC2)C1)C1=CCCCC1` as the compound, how does the cytotoxicity at 10 µM read?
A: 10%

Q: For `O=C(NCc1cccnc1-n1cncn1)c1ccncc1`, which cytotoxicity at 10 µM is on record?
A: 5.91%

Q: With `Cc1cccc2nc(CNC(=O)N3CCC(OCC4CC4)CC3)cn12` as the compound, how does the cytotoxicity at 10 µM read?
A: -2.02%

Q: With `CCC(C)NC(=O)c1nnn(-c2cccc3c2CCN(C)C3)c1C` (centres undefined) as the compound, how does the cytotoxicity at 10 µM read?
A: -6.39%

Q: Which cytotoxicity at 10 µM does the source give for `CCOc1cc(C(=O)N(C)C)ccc1NC(=O)C(C)c1ccsc1` (centres undefined) here?
A: 5.61%

Q: With `O=C(CCN1C(=O)CCC1=O)Nc1ccc(Oc2ccc(Cl)cc2)nc1` as the compound, how does the cytotoxicity at 10 µM read?
A: -23.5%

Q: With `Cc1nc(SC2CCN(c3sccc3C#N)C2=O)oc1C` (centres undefined) as the compound, how does the cytotoxicity at 10 µM read?
A: -4.92%

Q: With `Cc1occc1C(=O)N(CCN(C)C)Cc1ccccn1` as the compound, how does the cytotoxicity at 10 µM read?
A: 7.65%

Q: Which cytotoxicity at 10 µM does the source give for `N#CC1(NC(=O)c2ccc(F)c(Br)c2)CCSC1` (centres undefined) here?
A: -7.08%

Q: Which cytotoxicity at 10 µM does the source give for `CCCNC(=O)C1CCN(CC(O)c2ccc(C(F)(F)F)cc2)CC1` (centres undefined) here?
A: 2.68%

Q: With `CC(C)c1noc(CCC(=O)N2CCSCC2)n1` as the compound, how does the cytotoxicity at 10 µM read?
A: -2.99%

Q: With `COc1ccccc1C(C)N1CCN(S(C)(=O)=O)CC1` (centres undefined) as the compound, how does the cytotoxicity at 10 µM read?
A: 9.62%

Q: Which cytotoxicity at 10 µM does the source give for `O=C(CNc1cccc(S(=O)(=O)C(F)F)c1)NCc1ccco1` here?
A: -40.5%

Q: With `CCN(CC(=O)N(C)C)S(=O)(=O)c1cnc2c(c1)c(C)nn2C` as the compound, how does the cytotoxicity at 10 µM read?
A: 2.59%

Q: With `CCC(CC)c1nnc(NC(=O)N2CCCC(NC(C)=O)C2)s1` (centres undefined) as the compound, how does the cytotoxicity at 10 µM read?
A: 5.9%

Q: With `Cc1cn2c(n1)C(CNCc1ccc(C)s1)CCC2` (centres undefined) as the compound, how does the cytotoxicity at 10 µM read?
A: -26.3%

Q: For `Cc1ccc2cc(C(=O)N3CCC(O)(C(F)(F)F)CC3)ccc2n1`, which cytotoxicity at 10 µM is on record?
A: -54.7%

Q: Which cytotoxicity at 10 µM does the source give for `Cn1cc(C(=O)N2CCOc3ccccc32)ccc1=O` here?
A: 13%

Q: With `CCN(C(=O)COC)C(c1cccnc1)c1ccc2c(c1)CCO2` (centres undefined) as the compound, how does the cytotoxicity at 10 µM read?
A: -12.4%

Q: Which cytotoxicity at 10 µM does the source give for `O=C(NC1CC1)c1cc2c(s1)CCN2C(=O)C1CC1` here?
A: 6.17%

Q: For `O=C1[C@H]2CN(c3cnccn3)C[C@H]2CN1CC1CC1`, which cytotoxicity at 10 µM is on record?
A: -108%

Q: With `CCC(=O)N1CCC2(CC1)CC(CC(=O)N(C)C)c1ccc(F)cc12` (centres undefined) as the compound, how does the cytotoxicity at 10 µM read?
A: -101%

Q: With `Cc1cnc(C(=O)N2CCN3C[C@H](OCc4cccnc4)C[C@H]3C2)cn1` as the compound, how does the cytotoxicity at 10 µM read?
A: -59.7%

Q: With `O=C(C1CCOC1)N1CCC2(CCN(Cc3nccs3)CC2)CC1` (centres undefined) as the compound, how does the cytotoxicity at 10 µM read?
A: -73.3%

Q: For `O=C(c1ccoc1)N1CC[C@@H]2O[C@@H](COCc3ccncc3)CC[C@@H]21`, which cytotoxicity at 10 µM is on record?
A: -80.4%

Q: With `O=C(c1cccs1)N1CCC2(C1)c1ccccc1S(=O)(=O)N2CC1CC1` (centres undefined) as the compound, how does the cytotoxicity at 10 µM read?
A: -4.27%
